Assay [1] has as its target T1, Serine/threonine-protein kinase DCLK3 (Homo sapiens) (UniProt Q9C098).
T1 sequence (whole entry): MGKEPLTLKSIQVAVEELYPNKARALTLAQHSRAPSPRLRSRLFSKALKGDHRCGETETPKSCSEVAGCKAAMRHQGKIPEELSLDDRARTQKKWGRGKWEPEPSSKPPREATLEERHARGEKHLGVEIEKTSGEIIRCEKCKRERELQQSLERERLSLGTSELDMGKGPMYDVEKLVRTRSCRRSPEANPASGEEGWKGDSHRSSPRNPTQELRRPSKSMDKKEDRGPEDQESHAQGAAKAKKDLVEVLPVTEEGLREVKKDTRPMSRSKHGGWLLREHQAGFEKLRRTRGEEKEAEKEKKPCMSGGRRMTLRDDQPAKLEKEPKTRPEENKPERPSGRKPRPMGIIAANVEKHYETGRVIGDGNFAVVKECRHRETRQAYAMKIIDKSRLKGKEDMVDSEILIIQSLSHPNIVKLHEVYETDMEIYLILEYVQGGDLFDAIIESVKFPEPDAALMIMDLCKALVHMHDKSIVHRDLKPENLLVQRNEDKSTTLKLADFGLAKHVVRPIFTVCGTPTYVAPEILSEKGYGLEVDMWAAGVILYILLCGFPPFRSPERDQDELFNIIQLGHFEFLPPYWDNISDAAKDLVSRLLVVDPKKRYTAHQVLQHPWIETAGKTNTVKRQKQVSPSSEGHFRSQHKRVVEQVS
Nature of the assay: Inhibition of human recombinant DCAMKL3 at 40 nM in presence of ATP by radiometric assay relative to control.

For assay [2], the target named is T2, Beta-adrenergic receptor kinase 1 (Homo sapiens) (UniProt P25098).
T2 sequence (whole entry): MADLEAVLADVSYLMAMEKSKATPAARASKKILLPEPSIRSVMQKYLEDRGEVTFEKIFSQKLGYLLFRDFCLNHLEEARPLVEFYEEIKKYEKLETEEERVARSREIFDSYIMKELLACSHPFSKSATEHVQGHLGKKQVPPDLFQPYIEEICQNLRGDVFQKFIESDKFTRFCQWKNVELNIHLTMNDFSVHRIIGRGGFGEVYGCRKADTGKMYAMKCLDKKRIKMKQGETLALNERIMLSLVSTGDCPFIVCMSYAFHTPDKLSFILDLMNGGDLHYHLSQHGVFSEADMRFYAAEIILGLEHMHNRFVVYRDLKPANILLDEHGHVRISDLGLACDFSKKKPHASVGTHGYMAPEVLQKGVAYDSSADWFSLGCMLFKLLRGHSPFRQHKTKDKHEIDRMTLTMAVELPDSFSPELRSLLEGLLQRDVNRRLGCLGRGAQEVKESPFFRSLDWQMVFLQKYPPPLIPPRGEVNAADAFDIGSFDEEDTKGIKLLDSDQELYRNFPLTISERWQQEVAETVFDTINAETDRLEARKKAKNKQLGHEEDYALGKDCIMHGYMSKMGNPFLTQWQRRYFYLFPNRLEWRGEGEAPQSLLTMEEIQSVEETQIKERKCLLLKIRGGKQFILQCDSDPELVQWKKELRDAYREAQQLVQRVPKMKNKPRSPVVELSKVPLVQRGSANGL
Nature of the assay: Inhibition of human recombinant BARK1 at 40 nM related to control ULK1. The procedure, abridged: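 Radiometric activity assays in a panel of 327 human recombinant kinases, each run in duplicate at one inhibitor concentration. Activity remaining is expressed as percent of vehicle control, and percent inhibition is calculated as 100% minus percent activity remaining.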

In assay [3] the target is Serine/threonine-protein kinase 25 (Homo sapiens) (UniProt O00506). Kind of assay: Inhibition of human recombinant YSK1 at 40 nM related to control ULK1.
Assay [4] addresses T3, Tyrosine-protein kinase ITK/TSK (Homo sapiens) (UniProt Q08881).
T3 sequence (whole entry): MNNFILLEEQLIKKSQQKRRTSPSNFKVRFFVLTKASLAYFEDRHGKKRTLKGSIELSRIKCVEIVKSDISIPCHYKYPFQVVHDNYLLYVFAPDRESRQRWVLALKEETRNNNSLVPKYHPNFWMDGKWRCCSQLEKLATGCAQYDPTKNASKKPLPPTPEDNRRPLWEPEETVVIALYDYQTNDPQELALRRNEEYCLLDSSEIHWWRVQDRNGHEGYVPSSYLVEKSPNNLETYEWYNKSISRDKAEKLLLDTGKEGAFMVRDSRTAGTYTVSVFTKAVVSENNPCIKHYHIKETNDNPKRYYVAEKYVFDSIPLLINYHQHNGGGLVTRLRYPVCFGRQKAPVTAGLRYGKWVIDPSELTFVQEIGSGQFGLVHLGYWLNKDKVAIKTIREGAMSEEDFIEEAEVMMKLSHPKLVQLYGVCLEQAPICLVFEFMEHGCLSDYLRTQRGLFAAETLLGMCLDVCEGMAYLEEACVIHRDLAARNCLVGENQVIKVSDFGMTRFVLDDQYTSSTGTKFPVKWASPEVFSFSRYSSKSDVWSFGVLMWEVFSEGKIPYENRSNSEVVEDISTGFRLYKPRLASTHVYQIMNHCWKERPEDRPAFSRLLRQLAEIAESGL
Kind of assay: Inhibition of human recombinant ITK at 500 nM in presence of ATP by radiometric assay relative to control.

Assay [5] concerns the target Serine/threonine-protein kinase 10 (Homo sapiens) (UniProt O94804). Nature of the assay: Inhibition of human recombinant LOK at 500 nM in presence of ATP by radiometric assay relative to control.
For assay [6], the target named is Serine/threonine-protein kinase PAK 6 (Homo sapiens) (UniProt Q9NQU5). Nature of the assay: Inhibition of human recombinant PAK6 at 500 nM related to control ULK1.

The values below come from ChEMBL document CHEMBL5653631, “A Potent and Selective ULK1 Inhibitor Suppresses Autophagy and Sensitizes Cancer Cells to Nutrient Stress” (iScience, 2018).

As usually defined, the inhibition is the relative decrease from the control value, in per cent.

Sequence of Serine/threonine-protein kinase 25 (Homo sapiens) (O00506 whole entry, looked up): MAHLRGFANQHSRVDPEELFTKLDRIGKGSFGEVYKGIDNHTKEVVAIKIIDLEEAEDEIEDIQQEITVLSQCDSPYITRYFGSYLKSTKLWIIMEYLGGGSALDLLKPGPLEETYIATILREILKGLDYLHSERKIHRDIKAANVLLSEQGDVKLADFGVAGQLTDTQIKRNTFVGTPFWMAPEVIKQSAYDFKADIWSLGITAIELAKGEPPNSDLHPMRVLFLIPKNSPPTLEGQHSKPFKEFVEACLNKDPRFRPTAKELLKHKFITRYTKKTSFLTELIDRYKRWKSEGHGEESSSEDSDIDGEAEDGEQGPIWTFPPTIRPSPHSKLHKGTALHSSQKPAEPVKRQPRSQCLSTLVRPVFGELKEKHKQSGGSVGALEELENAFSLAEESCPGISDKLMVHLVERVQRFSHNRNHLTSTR
Sequence of Serine/threonine-protein kinase 10 (Homo sapiens) (O94804 whole entry, looked up): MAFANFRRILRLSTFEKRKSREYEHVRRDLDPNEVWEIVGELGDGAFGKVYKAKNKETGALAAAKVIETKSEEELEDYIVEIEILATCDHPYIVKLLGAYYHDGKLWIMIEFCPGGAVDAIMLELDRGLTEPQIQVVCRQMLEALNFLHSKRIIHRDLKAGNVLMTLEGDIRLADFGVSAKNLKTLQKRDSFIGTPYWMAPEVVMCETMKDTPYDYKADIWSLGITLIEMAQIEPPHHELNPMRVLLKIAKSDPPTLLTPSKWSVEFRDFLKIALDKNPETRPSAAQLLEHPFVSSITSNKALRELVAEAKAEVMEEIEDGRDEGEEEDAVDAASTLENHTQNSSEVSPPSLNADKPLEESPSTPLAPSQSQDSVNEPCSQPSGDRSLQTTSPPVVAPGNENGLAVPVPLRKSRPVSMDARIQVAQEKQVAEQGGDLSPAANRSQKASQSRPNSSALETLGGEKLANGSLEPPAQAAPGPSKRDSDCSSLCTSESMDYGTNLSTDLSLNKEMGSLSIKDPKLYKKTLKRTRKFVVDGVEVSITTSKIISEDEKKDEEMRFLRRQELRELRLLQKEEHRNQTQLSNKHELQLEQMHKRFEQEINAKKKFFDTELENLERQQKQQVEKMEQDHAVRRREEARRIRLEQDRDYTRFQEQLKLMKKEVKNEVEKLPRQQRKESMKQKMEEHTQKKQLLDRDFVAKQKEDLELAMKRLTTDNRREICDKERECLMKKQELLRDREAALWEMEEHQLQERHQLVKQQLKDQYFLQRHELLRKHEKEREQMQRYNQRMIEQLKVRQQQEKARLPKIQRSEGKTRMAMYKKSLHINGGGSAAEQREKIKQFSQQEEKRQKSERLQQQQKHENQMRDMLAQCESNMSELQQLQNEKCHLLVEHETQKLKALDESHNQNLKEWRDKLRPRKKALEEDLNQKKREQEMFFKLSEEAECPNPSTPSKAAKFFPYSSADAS
Sequence of Serine/threonine-protein kinase PAK 6 (Homo sapiens) (Q9NQU5 whole entry, looked up): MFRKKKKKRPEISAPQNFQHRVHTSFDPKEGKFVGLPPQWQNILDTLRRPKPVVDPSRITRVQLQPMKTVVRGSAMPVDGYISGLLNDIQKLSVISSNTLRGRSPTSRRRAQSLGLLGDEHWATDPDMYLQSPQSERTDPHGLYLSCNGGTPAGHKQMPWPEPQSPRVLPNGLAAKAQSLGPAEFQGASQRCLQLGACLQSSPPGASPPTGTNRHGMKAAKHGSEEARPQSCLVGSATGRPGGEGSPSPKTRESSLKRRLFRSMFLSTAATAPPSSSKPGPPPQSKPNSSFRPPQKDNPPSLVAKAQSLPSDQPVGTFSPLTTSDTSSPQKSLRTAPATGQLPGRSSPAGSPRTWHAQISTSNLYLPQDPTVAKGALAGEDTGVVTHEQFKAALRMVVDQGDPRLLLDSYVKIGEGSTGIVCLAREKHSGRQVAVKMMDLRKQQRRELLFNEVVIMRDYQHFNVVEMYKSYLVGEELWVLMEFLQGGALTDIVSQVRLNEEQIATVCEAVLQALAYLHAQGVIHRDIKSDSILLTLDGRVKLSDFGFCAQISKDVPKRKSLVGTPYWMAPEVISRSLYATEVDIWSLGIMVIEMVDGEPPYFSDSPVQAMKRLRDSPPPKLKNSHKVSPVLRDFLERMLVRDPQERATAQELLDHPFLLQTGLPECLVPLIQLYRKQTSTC

On to `O=C(N[C@@H](C1CC1)C(F)(F)F)c1cc(-c2cnn3cc(-c4ccc(F)cc4)cnc23)cs1`, for which the inhibition in assay [1] stood at 2%. Further, the fold change (FC) was 0.04 in assay [2] and 0 in assay [3].

`CNC(=O)c1ccccc1Oc1nc(Nc2cc(OC)c(OC)c(OC)c2)ncc1Br`: the figures for the inhibition in assay [4] and in assay [5] were 1% and 0%, respectively. Further, in assay [6], the fold change (FC) worked out at 0.26.
